Data reported in ChEMBL document CHEMBL1949561, “Synthesis and triplex-forming ability of oligonucleotides bearing 1-substituted 1H-1,2,3-triazole nucleobases” (Bioorg Med Chem, 2011).

What was measured:
Type in all cases: nucleic-acid assay
Nucleic Acid [1] = experiment: Binding affinity to 5'-GCTAAAAAGAGAGAGAGATCG-3'/5'- CGATCTCTCTCTCTTTTTAGC-3' double stranded DNA assessed as melting temperature at 1.5 uM in sodium phosphate buffer at pH 7 by UV spectrophotometric analysis
Summary of the method: (§1)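 UV melting of triplexes between each modified TFO and the 21-bp duplex target, in 7 mM sodium phosphate buffer (pH 7.0), 140 mM KCl and 10 mM MgCl₂. Each oligonucleotide at 1.5 µM final. Absorbance followed at 260 nm from 5 °C to 85 °C, scanned at 0.5 °C/min, to give Tm.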

Nucleic Acid [2] = experiment: Binding affinity to 5'-GCTAAAAAGATAGAGAGATCG-3'/5'- CGATCTCTCTATCTTTTTAGC-3' double stranded DNA assessed as melting temperature at 1.5 uM in sodium phosphate buffer at pH 7 by UV spectrophotometric analysis; summary of the method: as §1
Nucleic Acid [3] = experiment: Binding affinity to5'-GCTAAAAAGACAGAGAGATCG-3'/5'- CGATCTCTCTGTCTTTTTAGC-3' double stranded DNA assessed as melting temperature at 1.5 uM in sodium phosphate buffer at pH 7 by UV spectrophotometric analysis; summary of the method: as §1
Nucleic Acid [4] = experiment: Binding affinity to 5'-GCTAAAAAGAAAGAGAGATCG-3'/5'- CGATCTCTCTTTCTTTTTAGC-3' double stranded DNA assessed as melting temperature at 1.5 uM in sodium phosphate buffer at pH 7 by UV spectrophotometric analysis; summary of the method: as §1

Tm (Nucleic Acid [1]) | Tm (Nucleic Acid [2]) | Tm (Nucleic Acid [3]) | Tm (Nucleic Acid [4]) | Compound
< 10 °C | 15 °C | 25 °C | 17 °C | Cc1cn([C@H]2C[C@H](OP(=O)(O)OC[C@H]3O[C@@H](n4cc(C)c(=O)[nH]c4=O)C[C@@H]3OP(=O)(O)OC[C@H]3O[C@@H](n4cc(C)c(N)nc4=O)C[C@@H]3OP(=O)(O)OC[C@H]3O[C@@H](n4cc(C)c(=O)[nH]c4=O)C[C@@H]3OP(=O)(O)OC[C@H]3O[C@@H](n4cc(C)c(N)nc4=O)C[C@@H]3OP(=O)(O)OC[C@H]3O[C@@H](n4cc(C)c(=O)[nH]c4=O)C[C@@H]3OP(=O)(O)OC[C@H]3O[C@@H](c4cn(-c5ccccc5O)nn4)C[C@@H]3OP(=O)(O)OC[C@H]3O[C@@H](n4cc(C)c(=O)[nH]c4=O)C[C@@H]3OP(=O)(O)OC[C@H]3O[C@@H](n4cc(C)c(N)nc4=O)C[C@@H]3OP(=O)(O)OC[C@H]3O[C@@H](n4cc(C)c(=O)[nH]c4=O)C[C@@H]3OP(=O)(O)OC[C@H]3O[C@@H](n4cc(C)c(=O)[nH]c4=O)C[C@@H]3OP(=O)(O)OC[C@H]3O[C@@H](n4cc(C)c(=O)[nH]c4=O)C[C@@H]3OP(=O)(O)OC[C@H]3O[C@@H](n4cc(C)c(=O)[nH]c4=O)C[C@@H]3OP(=O)(O)OC[C@H]3O[C@@H](n4cc(C)c(=O)[nH]c4=O)C[C@@H]3O)[C@@H](COP(=O)(O)O[C@H]3C[C@H](n4cc(C)c(=O)[nH]c4=O)O[C@@H]3CO)O2)c(=O)nc1N
< 10 °C | 15 °C | 22 °C | < 10 °C | Cc1cn([C@H]2C[C@H](OP(=O)(O)OC[C@H]3O[C@@H](n4cc(C)c(=O)[nH]c4=O)C[C@@H]3OP(=O)(O)OC[C@H]3O[C@@H](n4cc(C)c(N)nc4=O)C[C@@H]3OP(=O)(O)OC[C@H]3O[C@@H](n4cc(C)c(=O)[nH]c4=O)C[C@@H]3OP(=O)(O)OC[C@H]3O[C@@H](n4cc(C)c(N)nc4=O)C[C@@H]3OP(=O)(O)OC[C@H]3O[C@@H](n4cc(C)c(=O)[nH]c4=O)C[C@@H]3OP(=O)(O)OC[C@H]3O[C@@H](c4cn(-c5cccc(C(=O)O)c5)nn4)C[C@@H]3OP(=O)(O)OC[C@H]3O[C@@H](n4cc(C)c(=O)[nH]c4=O)C[C@@H]3OP(=O)(O)OC[C@H]3O[C@@H](n4cc(C)c(N)nc4=O)C[C@@H]3OP(=O)(O)OC[C@H]3O[C@@H](n4cc(C)c(=O)[nH]c4=O)C[C@@H]3OP(=O)(O)OC[C@H]3O[C@@H](n4cc(C)c(=O)[nH]c4=O)C[C@@H]3OP(=O)(O)OC[C@H]3O[C@@H](n4cc(C)c(=O)[nH]c4=O)C[C@@H]3OP(=O)(O)OC[C@H]3O[C@@H](n4cc(C)c(=O)[nH]c4=O)C[C@@H]3OP(=O)(O)OC[C@H]3O[C@@H](n4cc(C)c(=O)[nH]c4=O)C[C@@H]3O)[C@@H](COP(=O)(O)O[C@H]3C[C@H](n4cc(C)c(=O)[nH]c4=O)O[C@@H]3CO)O2)c(=O)nc1N
< 10 °C | 14 °C | 23 °C | < 10 °C | Cc1cn([C@H]2C[C@H](OP(=O)(O)OC[C@H]3O[C@@H](n4cc(C)c(=O)[nH]c4=O)C[C@@H]3OP(=O)(O)OC[C@H]3O[C@@H](n4cc(C)c(N)nc4=O)C[C@@H]3OP(=O)(O)OC[C@H]3O[C@@H](n4cc(C)c(=O)[nH]c4=O)C[C@@H]3OP(=O)(O)OC[C@H]3O[C@@H](n4cc(C)c(N)nc4=O)C[C@@H]3OP(=O)(O)OC[C@H]3O[C@@H](n4cc(C)c(=O)[nH]c4=O)C[C@@H]3OP(=O)(O)OC[C@H]3O[C@@H](c4cn(-c5cccc(CO)c5)nn4)C[C@@H]3OP(=O)(O)OC[C@H]3O[C@@H](n4cc(C)c(=O)[nH]c4=O)C[C@@H]3OP(=O)(O)OC[C@H]3O[C@@H](n4cc(C)c(N)nc4=O)C[C@@H]3OP(=O)(O)OC[C@H]3O[C@@H](n4cc(C)c(=O)[nH]c4=O)C[C@@H]3OP(=O)(O)OC[C@H]3O[C@@H](n4cc(C)c(=O)[nH]c4=O)C[C@@H]3OP(=O)(O)OC[C@H]3O[C@@H](n4cc(C)c(=O)[nH]c4=O)C[C@@H]3OP(=O)(O)OC[C@H]3O[C@@H](n4cc(C)c(=O)[nH]c4=O)C[C@@H]3OP(=O)(O)OC[C@H]3O[C@@H](n4cc(C)c(=O)[nH]c4=O)C[C@@H]3O)[C@@H](COP(=O)(O)O[C@H]3C[C@H](n4cc(C)c(=O)[nH]c4=O)O[C@@H]3CO)O2)c(=O)nc1N

More lines, now with the values behind:

Compound | Tm (Nucleic Acid [1]) | Tm (Nucleic Acid [2]) | Tm (Nucleic Acid [3]) | Tm (Nucleic Acid [4])
CC(=O)NCCn1cc([C@H]2C[C@H](OP(=O)(O)OC[C@H]3O[C@@H](n4cc(C)c(=O)[nH]c4=O)C[C@@H]3OP(=O)(O)OC[C@H]3O[C@@H](n4cc(C)c(N)nc4=O)C[C@@H]3OP(=O)(O)OC[C@H]3O[C@@H](n4cc(C)c(=O)[nH]c4=O)C[C@@H]3OP(=O)(O)OC[C@H]3O[C@@H](n4cc(C)c(=O)[nH]c4=O)C[C@@H]3OP(=O)(O)OC[C@H]3O[C@@H](n4cc(C)c(=O)[nH]c4=O)C[C@@H]3OP(=O)(O)OC[C@H]3O[C@@H](n4cc(C)c(=O)[nH]c4=O)C[C@@H]3OP(=O)(O)OC[C@H]3O[C@@H](n4cc(C)c(=O)[nH]c4=O)C[C@@H]3O)[C@@H](COP(=O)(O)O[C@H]3C[C@H](n4cc(C)c(=O)[nH]c4=O)O[C@@H]3COP(=O)(O)O[C@H]3C[C@H](n4cc(C)c(N)nc4=O)O[C@@H]3COP(=O)(O)O[C@H]3C[C@H](n4cc(C)c(=O)[nH]c4=O)O[C@@H]3COP(=O)(O)O[C@H]3C[C@H](n4cc(C)c(N)nc4=O)O[C@@H]3COP(=O)(O)O[C@H]3C[C@H](n4cc(C)c(=O)[nH]c4=O)O[C@@H]3COP(=O)(O)O[C@H]3C[C@H](n4cc(C)c(N)nc4=O)O[C@@H]3COP(=O)(O)O[C@H]3C[C@H](n4cc(C)c(=O)[nH]c4=O)O[C@@H]3CO)O2)nn1 | < 10 °C | 14 °C | 20 °C | 14 °C
CCOC(=O)Cn1cc([C@H]2C[C@H](OP(=O)(O)OC[C@H]3O[C@@H](n4cc(C)c(=O)[nH]c4=O)C[C@@H]3OP(=O)(O)OC[C@H]3O[C@@H](n4cc(C)c(N)nc4=O)C[C@@H]3OP(=O)(O)OC[C@H]3O[C@@H](n4cc(C)c(=O)[nH]c4=O)C[C@@H]3OP(=O)(O)OC[C@H]3O[C@@H](n4cc(C)c(=O)[nH]c4=O)C[C@@H]3OP(=O)(O)OC[C@H]3O[C@@H](n4cc(C)c(=O)[nH]c4=O)C[C@@H]3OP(=O)(O)OC[C@H]3O[C@@H](n4cc(C)c(=O)[nH]c4=O)C[C@@H]3OP(=O)(O)OC[C@H]3O[C@@H](n4cc(C)c(=O)[nH]c4=O)C[C@@H]3O)[C@@H](COP(=O)(O)O[C@H]3C[C@H](n4cc(C)c(=O)[nH]c4=O)O[C@@H]3COP(=O)(O)O[C@H]3C[C@H](n4cc(C)c(N)nc4=O)O[C@@H]3COP(=O)(O)O[C@H]3C[C@H](n4cc(C)c(=O)[nH]c4=O)O[C@@H]3COP(=O)(O)O[C@H]3C[C@H](n4cc(C)c(N)nc4=O)O[C@@H]3COP(=O)(O)O[C@H]3C[C@H](n4cc(C)c(=O)[nH]c4=O)O[C@@H]3COP(=O)(O)O[C@H]3C[C@H](n4cc(C)c(N)nc4=O)O[C@@H]3COP(=O)(O)O[C@H]3C[C@H](n4cc(C)c(=O)[nH]c4=O)O[C@@H]3CO)O2)nn1 | 12 °C | 14 °C | 20 °C | < 10 °C
Cc1cn([C@H]2C[C@H](OP(=O)(O)OC[C@H]3O[C@@H](n4cc(C)c(=O)[nH]c4=O)C[C@@H]3OP(=O)(O)OC[C@H]3O[C@@H](n4cc(C)c(N)nc4=O)C[C@@H]3OP(=O)(O)OC[C@H]3O[C@@H](n4cc(C)c(=O)[nH]c4=O)C[C@@H]3OP(=O)(O)OC[C@H]3O[C@@H](n4cc(C)c(N)nc4=O)C[C@@H]3OP(=O)(O)OC[C@H]3O[C@@H](n4cc(C)c(=O)[nH]c4=O)C[C@@H]3OP(=O)(O)OC[C@H]3O[C@@H](c4cn(C5CCCCC5)nn4)C[C@@H]3OP(=O)(O)OC[C@H]3O[C@@H](n4cc(C)c(=O)[nH]c4=O)C[C@@H]3OP(=O)(O)OC[C@H]3O[C@@H](n4cc(C)c(N)nc4=O)C[C@@H]3OP(=O)(O)OC[C@H]3O[C@@H](n4cc(C)c(=O)[nH]c4=O)C[C@@H]3OP(=O)(O)OC[C@H]3O[C@@H](n4cc(C)c(=O)[nH]c4=O)C[C@@H]3OP(=O)(O)OC[C@H]3O[C@@H](n4cc(C)c(=O)[nH]c4=O)C[C@@H]3OP(=O)(O)OC[C@H]3O[C@@H](n4cc(C)c(=O)[nH]c4=O)C[C@@H]3OP(=O)(O)OC[C@H]3O[C@@H](n4cc(C)c(=O)[nH]c4=O)C[C@@H]3O)[C@@H](COP(=O)(O)O[C@H]3C[C@H](n4cc(C)c(=O)[nH]c4=O)O[C@@H]3CO)O2)c(=O)nc1N | < 10 °C | 12 °C | 20 °C | < 10 °C
Cc1cn([C@H]2C[C@H](OP(=O)(O)OC[C@H]3O[C@@H](n4cc(C)c(=O)[nH]c4=O)C[C@@H]3OP(=O)(O)OC[C@H]3O[C@@H](n4cc(C)c(N)nc4=O)C[C@@H]3OP(=O)(O)OC[C@H]3O[C@@H](n4cc(C)c(=O)[nH]c4=O)C[C@@H]3OP(=O)(O)OC[C@H]3O[C@@H](n4cc(C)c(N)nc4=O)C[C@@H]3OP(=O)(O)OC[C@H]3O[C@@H](n4cc(C)c(=O)[nH]c4=O)C[C@@H]3OP(=O)(O)OC[C@H]3O[C@@H](c4cn(-c5ccccc5C(=O)O)nn4)C[C@@H]3OP(=O)(O)OC[C@H]3O[C@@H](n4cc(C)c(=O)[nH]c4=O)C[C@@H]3OP(=O)(O)OC[C@H]3O[C@@H](n4cc(C)c(N)nc4=O)C[C@@H]3OP(=O)(O)OC[C@H]3O[C@@H](n4cc(C)c(=O)[nH]c4=O)C[C@@H]3OP(=O)(O)OC[C@H]3O[C@@H](n4cc(C)c(=O)[nH]c4=O)C[C@@H]3OP(=O)(O)OC[C@H]3O[C@@H](n4cc(C)c(=O)[nH]c4=O)C[C@@H]3OP(=O)(O)OC[C@H]3O[C@@H](n4cc(C)c(=O)[nH]c4=O)C[C@@H]3OP(=O)(O)OC[C@H]3O[C@@H](n4cc(C)c(=O)[nH]c4=O)C[C@@H]3O)[C@@H](COP(=O)(O)O[C@H]3C[C@H](n4cc(C)c(=O)[nH]c4=O)O[C@@H]3CO)O2)c(=O)nc1N | 12 °C | 15 °C | 17 °C | < 10 °C
